Experimental data published in ChEMBL document CHEMBL1152250, “Novel and orally active 5-(1,3,4-oxadiazol-2-yl)pyrimidine derivatives as selective FLT3 inhibitors” (Bioorg Med Chem Lett, 2008).

Key:
MOLM-13 [1] = assay: Antiproliferative activity against human MOLM13 cells after 72 hrs by WST-1 assay; type: functional; conditions: MOLM-13, 72 h
Method in brief: (§1)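 Cells kept in RPMI1640 with 10% heat-inactivated FBS, 1% penicillin and 1% streptomycin, seeded in 96-well plates and exposed to test compounds for 72 h. Viability read with WST-1 reagent. GI50 is the mean ± SEM of three experiments.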

[2] = Antiproliferative activity against human HMC1 cells expressing FLT-D835Y mutant after 72 hrs by WST-1 assay; type: functional; conditions: HMC1, 72 h; method in brief: as §1
MOLM-13 [3] = assay: Antitumor activity against human MOLM13 cells xenografted in po dosed SCID mouse assessed as tumor volume ratio administered bid for 5 days; type: functional, organism-based
Method in brief: (§2)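 SCID mice bearing subcutaneous MOLM-13 xenografts, 5 per group, dosed orally b.i.d. for 5 days. […] is the mean tumour volume ratio, treated to control. Regression is the mean tumour volume relative to the initial volume on day 0. Mortality and body weight were also recorded.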

[4] = Antiproliferative activity against human HMC1 cells expressing FLT3-delta599 mutant after 72 hrs by WST-1 assay; type: functional; conditions: HMC1, 72 h; method in brief: as §1
MOLM-13 [5] = assay: Antitumor activity against human MOLM13 cells xenografted in SCID mouse assessed as minimal tumor volume ratio at 50 mg/kg, po bid treated for 5 days measured after 7 days relative to control; type: functional; method in brief: as §2
MOLM-13 [6] = assay: Antitumor activity against human MOLM13 cells xenografted in po dosed SCID mouse assessed as regression tumor volume ratio administered bid for 5 days; type: functional, organism-based; method in brief: as §2
Mus musculus [7] = assay: Toxicity to human MOLM13 cells xenografted SCID mouse assessed as body weight loss at 200 mg/kg, po bid after 5 days; type: organism-based, MOLM-13; parameters: dose 200 mg/kg, route oral; conditions: in vivo, 120 h; method in brief: as §2
Liver microsomes = assay: Metabolic stability in human liver microsomes assessed as intrinsic clearance; type: ADME, Microsome
Method in brief: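 Pooled human liver microsomes (0.2 mg protein/mL) with test compound at 0.1 or 1 μmol/L, 5 mmol/L NADPH, 100 mmol/L phosphate buffer pH 7.4, 6 mmol/L MgCl2 and 0.1 mmol/L EDTA. Cosolvent was DMSO (0.01 or 0.001 vol%) or methanol (1 vol%). Incubated at 37 °C for a fixed time, n = 1 or 2. Stopped with CH3CN containing internal standard and analysed by LC-MS or LC-MS/MS. Intrinsic clearance calculated from percent remaining.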

MOLM-13 [8] = assay: Antitumor activity against human MOLM13 cells xenografted in SCID mouse assessed as minimal regressive tumor volume ratio at 100 mg/kg, po bid treated for 5 days measured after 7 days relative to control; type: functional; method in brief: as §2
Mus musculus [9] = assay: Toxicity to human MOLM13 cells xenografted SCID mouse assessed as mortality at 100 mg/kg, po bid after 5 days; type: organism-based, MOLM-13; parameters: dose 100 mg/kg, route oral; conditions: in vivo, 120 h
Method in brief: (§3)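 MOLM-13 cells implanted subcutaneously in SCID mice. Compound given orally twice daily for 5 days at 50, 100 or 200 mg/kg, alongside an untreated control group. Mortality was scored per dose group, together with tumor volume as treated/control ratio and relative to day-0 volume.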

MOLM-13 [10] = assay: Antitumor activity against human MOLM13 cells xenografted in SCID mouse assessed as minimal regressive tumor volume ratio at 50 mg/kg, po bid treated for 5 days measured after 7 days relative to control; type: functional; method in brief: as §2
Mus musculus [11] = assay: Toxicity to human MOLM13 cells xenografted SCID mouse assessed as mortality at 50 mg/kg, po bid after 5 days; type: organism-based, MOLM-13; parameters: dose 50 mg/kg, route oral; conditions: in vivo, 120 h; method in brief: as §3
[12] = Antiproliferative activity against human ML1 cells after 72 hrs by WST-1 assay; type: functional; conditions: ML1, 72 h; method in brief: as §1
MOLM-13 [13] = assay: Antitumor activity against human MOLM13 cells xenografted in SCID mouse assessed as minimal tumor volume ratio at 100 mg/kg, po bid treated for 5 days measured after 7 days relative to control; type: functional; method in brief: as §2
[14] = molecular target: T1, Receptor-type tyrosine-protein kinase FLT3 (Homo sapiens, UniProt P36888); assay: Inhibition of GST-tagged FLT3 by ELISA
T1 sequence (P36888 whole entry): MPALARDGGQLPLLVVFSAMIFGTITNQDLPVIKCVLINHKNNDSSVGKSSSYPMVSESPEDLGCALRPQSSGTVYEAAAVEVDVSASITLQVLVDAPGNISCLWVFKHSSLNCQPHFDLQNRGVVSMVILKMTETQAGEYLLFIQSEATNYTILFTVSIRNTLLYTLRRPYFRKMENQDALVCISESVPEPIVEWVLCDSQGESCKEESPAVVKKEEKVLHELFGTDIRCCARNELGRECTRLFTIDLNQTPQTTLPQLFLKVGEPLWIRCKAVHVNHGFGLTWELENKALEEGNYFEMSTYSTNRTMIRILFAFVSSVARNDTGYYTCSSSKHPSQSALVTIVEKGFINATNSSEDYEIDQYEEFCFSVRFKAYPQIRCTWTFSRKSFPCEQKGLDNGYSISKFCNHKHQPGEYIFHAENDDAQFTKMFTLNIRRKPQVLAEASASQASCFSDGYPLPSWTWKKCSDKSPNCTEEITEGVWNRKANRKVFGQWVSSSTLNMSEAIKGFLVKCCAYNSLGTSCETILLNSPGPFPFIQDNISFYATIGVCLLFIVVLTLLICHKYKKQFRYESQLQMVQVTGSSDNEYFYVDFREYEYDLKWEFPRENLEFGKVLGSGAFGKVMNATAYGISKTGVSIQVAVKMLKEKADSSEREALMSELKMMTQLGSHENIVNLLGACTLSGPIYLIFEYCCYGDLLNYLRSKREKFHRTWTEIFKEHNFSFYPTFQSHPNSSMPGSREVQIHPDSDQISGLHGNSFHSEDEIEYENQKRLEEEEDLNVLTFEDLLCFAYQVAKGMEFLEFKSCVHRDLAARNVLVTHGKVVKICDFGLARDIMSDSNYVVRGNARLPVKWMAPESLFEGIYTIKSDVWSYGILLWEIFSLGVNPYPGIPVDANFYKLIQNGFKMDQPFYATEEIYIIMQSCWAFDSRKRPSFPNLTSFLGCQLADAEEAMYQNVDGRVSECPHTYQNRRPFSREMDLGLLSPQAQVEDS

[15] = Metabolic stability in human liver microsomes
Mus musculus [16] = assay: Toxicity to human MOLM13 cells xenografted SCID mouse assessed as mortality at 200 mg/kg, po bid after 5 days; type: organism-based, MOLM-13; parameters: dose 200 mg/kg, route oral; conditions: in vivo, 120 h; method in brief: as §3
MOLM-13 [17] = assay: Antitumor activity against human MOLM13 cells xenografted in SCID mouse assessed as minimal regressive tumor volume ratio at 200 mg/kg, po bid treated for 5 days measured after 10 days relative to control; type: functional; method in brief: as §2
MOLM-13 [18] = assay: Antitumor activity against human MOLM13 cells xenografted in SCID mouse assessed as tumor volume ratio at 200 mg/kg, po bid treated for 5 days measured after 10 days relative to control; type: functional; method in brief: as §2
MOLM-13 [19] = assay: Antitumor activity against human MOLM13 cells xenografted in SCID mouse assessed as minimal regressive tumor volume ratio at 100 mg/kg, po bid treated for 5 days measured after 4 days relative to control; type: functional; method in brief: as §2

Compound | GI50 (MOLM-13 [1]) [nM] | clearance (Liver microsomes) [mL/min/kg] | further results
CCNc1nc(NCCc2ccncc2)ncc1-c1nnc(CN2C[C@@H](C)N[C@@H](C)C2)o1 | 94 | 13.3 | GI50 [2]: 48 nM; Activity (MOLM-13 [3]): Dose-dependent effect; GI50 [4]: 74 nM; T/C (MOLM-13 [5]): 0.2; Activity (MOLM-13 [6]): Dose-dependent effect; Activity (Mus musculus [7]): Non-toxic; Ratio (MOLM-13 [8]): 0.12; Activity (Mus musculus [9]): Non-toxic; Ratio (MOLM-13 [10]): 1.39; Activity (Mus musculus [11]): Non-toxic; GI50 [12]: > 10000 nM; T/C (MOLM-13 [13]): 0.014
CCCNc1nc(NCCc2ccncc2)ncc1-c1nnc(CN2CCN(CCO)CC2)o1 | 57 | 50 | 
c1cc(CCNc2ncc(-c3nnc(CN4CCNCC4)o3)c(NC3CCC3)n2)ccn1 | 50 | 105 | 
CCCNc1nc(NCCc2ccncc2)ncc1-c1nnc(C2CC2)o1 | 36 | 217 | GI50 [2]: 52 nM; IC50 [14]: 4.9 nM; Activity [15]: Unstable; GI50 [4]: 36 nM; T/C (MOLM-13 [5]): 0.47; Activity (Mus musculus [7]): Non-toxic; Activity (Mus musculus [11]): Non-toxic; GI50 [12]: 4320 nM; T/C (MOLM-13 [13]): 0.34
CCCOc1nc(NCCc2ccncc2)ncc1-c1nnc(CN2CCN(C)CC2)o1 | 308 | 11.7 | 
CCCNc1nc(NCCc2ccncc2)ncc1-c1nnc(CN2CCN(C(C)=O)CC2)o1 | 66 | 137 | 
CCCNc1nc(NCCc2ccncc2)ncc1-c1nnc(CN2C[C@@H](C)N[C@@H](C)C2)o1 | 43 | 115 | 
CCCNc1nc(NCCc2ccncc2)ncc1-c1nnc(CN2CCOCC2)o1 | 43 | 167 | 
CCCNc1nc(NCCc2ccncc2)ncc1-c1nnc(CNCCN(C)C)o1 | 78 | 50 | 
CCCNc1nc(NCCc2ccncc2)ncc1-c1nnc(CN2CCN(C)CC2)o1 | 19 | 81.7 | GI50 [2]: 31 nM; GI50 [4]: 37 nM; Activity (Mus musculus [7]): Non-toxic; Activity (Mus musculus [11]): Non-toxic; GI50 [12]: > 10000 nM
CCNc1nc(NCCc2ccncc2)ncc1-c1nnc(CN2CCN(C)CC2)o1 | 102 | 45 | GI50 [2]: 63 nM; GI50 [4]: 114 nM; T/C (MOLM-13 [5]): 0.24; Activity (Mus musculus [7]): Non-toxic; Activity (Mus musculus [11]): Non-toxic; GI50 [12]: > 10000 nM
CCCNc1nc(NCCc2ccncc2)ncc1-c1nnc(CN(C)C)o1 | 73 | 183 | T/C (MOLM-13 [5]): 0.45; Activity (Mus musculus [11]): Non-toxic
FCCCNc1nc(NCCc2ccncc2)ncc1-c1nnc(CN2CCNCC2)o1 | 99 | 1.67 | 
CC(C)Nc1nc(NCCc2ccncc2)ncc1-c1nnc(CN2CCNCC2)o1 | 49 | 25 | 
CCCNc1nc(NCCc2cccs2)ncc1-c1nnc(C)o1 |  |  | IC50 [14]: 373 nM
CCCNc1nc(NCCc2ccncc2)ncc1-c1nnc(CN2CCNCC2)o1 | 29 | 18.3 | GI50 [2]: 65 nM; Activity (Mus musculus [16]): Non-toxic; Ratio (MOLM-13 [17]): 0.098; Activity (MOLM-13 [3]): Dose-dependent effect; T/C (MOLM-13 [18]): 0.006; GI50 [4]: 74 nM; Activity (MOLM-13 [6]): Dose-dependent effect; Ratio (MOLM-13 [19]): 0.571; Activity (Mus musculus [7]): Non-toxic; Activity (Mus musculus [9]): Non-toxic; Activity (Mus musculus [11]): Non-toxic; GI50 [12]: 9110 nM; T/C (MOLM-13 [13]): 0.1

The next lines start with results.

GI50 (MOLM-13 [1]) [nM] | clearance (Liver microsomes) [mL/min/kg] | Compound | further results
10000 |  | N#Cc1cc(CCNc2ncc(-c3nnc(C4CC4)o3)c(Nc3ccccc3)n2)ccn1 | 
3.2 |  | Oc1ccc(Nc2nc(NCCc3ccncc3)ncc2-c2nnc(C3CC3)o2)cc1 | IC50 [14]: 4.8 nM
123 | 20 | OCCNc1nc(NCCc2ccncc2)ncc1-c1nnc(C2CC2)o1 | IC50 [14]: 63 nM
137 | 367 | Cc1cc(CCNc2ncc(-c3nnc(C4CC4)o3)c(Nc3ccccc3)n2)ccn1 | 
23 | 183 | Cc1ccc(Nc2nc(NCCc3ccncc3)ncc2-c2nnc(C3CC3)o2)cc1 | IC50 [14]: 106 nM
262 | 1.67 | CNc1nc(NCCc2ccncc2)ncc1-c1nnc(CN2CCN(C)CC2)o1 | 
44 | 85 | Oc1ccc(CCNc2ncc(-c3nnc(C4CC4)o3)c(Nc3ccccc3)n2)cc1 | 
113 | 41.7 | Oc1cc(CCNc2ncc(-c3nnc(C4CC4)o3)c(Nc3ccccc3)n2)ccn1 | 
287 | 68.3 | Nc1ccc(CCNc2ncc(-c3nnc(C4CC4)o3)c(Nc3ccccc3)n2)cc1 | 
52 | 86.7 | CN1CCN(Cc2nnc(-c3cnc(NCCc4ccncc4)nc3NCC3CC3)o2)CC1 | 
74 | 50 | CCCNc1nc(NCCc2ccncc2)ncc1-c1nnc(CN2CCC(N)CC2)o1 | 
139 | 20 | CNc1nc(NCCc2ccncc2)ncc1-c1nnc(C2CC2)o1 | IC50 [14]: 35 nM
588 |  | CS(=O)(=O)CCNc1nc(NCCc2ccncc2)ncc1-c1nnc(C2CC2)o1 | IC50 [14]: 515 nM
263 | 23.3 | CCOc1nc(NCCc2ccncc2)ncc1-c1nnc(C2CC2)o1 | IC50 [14]: 80 nM
56 | 35 | CCCNc1nc(NCCc2ccncc2)ncc1-c1nnc(CO)o1 | GI50 [2]: 116 nM; GI50 [4]: 76 nM; GI50 [12]: 5960 nM
40 | 217 | Cc1ccccc1Nc1nc(NCCc2ccncc2)ncc1-c1nnc(C2CC2)o1 | IC50 [14]: 134 nM
999 |  | COc1cc(CCNc2ncc(-c3nnc(C4CC4)o3)c(Nc3ccccc3)n2)ccn1 | 
10 | 267 | Oc1cccc(Nc2nc(NCCc3ccncc3)ncc2-c2nnc(C3CC3)o2)c1 | IC50 [14]: 34 nM
40 | 317 | c1ccc(Nc2nc(NCCc3ccncc3)ncc2-c2nnc(C3CC3)o2)cc1 | IC50 [14]: 47 nM
775 | 73.3 | c1ccc(Nc2nc(NCCc3ccncn3)ncc2-c2nnc(C3CC3)o2)cc1 | 
74 | 38.3 | c1ccc(Nc2nc(NCCc3ccncc3)ncc2-c2nnc(CN3CCNCC3)o2)cc1 | 
3610 | 3.33 | [O-][n+]1ccc(CCNc2ncc(-c3nnc(C4CC4)o3)c(Nc3ccccc3)n2)cc1 | 
